Source: ChEMBL document CHEMBL4330063, “New naphthopyran analogues of LY290181 as potential tumor vascular-disrupting agents” (Eur J Med Chem, 2019)
The source made the active and inactive calls. The calls are words filed in the database; no cut-off is given here.

Assays:
Chorioallantoic membrane [1] = experiment: Antiangiogenic activity in Leghorn chicken embryo chorioallantoic membrane assessed as reduction in diameter of main blood vessel at 5 nmol after 24 hrs by light microscopic analysis; format: functional, tissue-based; settings: Gallus gallus
Summary of the method: (§1)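 Fertilized chicken eggs, CAM assay. Compound was applied topically into a small silicon foil ring placed on the CAM. The membrane and its extraembryonal blood vessels were monitored over 24 h, with observations at 6 h and 24 h post application.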

[2] = Antiproliferative activity against human MCF7/Topo cells after 72 hrs by MTT assay; format: functional, cell-based
Summary of the method: (§2)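 MTT read-out after 72 h of continuous exposure. Viability is expressed as percentage of viable cells relative to untreated controls. IC50 comes from dose-response curves. Values are means±SD of four independent experiments (two for some entries). DMSO was below 1%, with vehicle controls at equal DMSO. Precipitation was excluded spectrometrically and microscopically.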

HT-29 [3] = experiment: Cell cycle arrest in human HT-29 cells assessed as accumulation of cells at sub G1 phase at 350 nM after 24 hrs by propidium iodide staining-based flow cytometric analysis (reference value: 1.2 +/- 0.3%); format: functional
HT-29 [4] = experiment: Cell cycle arrest in human HT-29 cells assessed as accumulation of cells at G2/M phase at 250 nM after 24 hrs by propidium iodide staining-based flow cytometric analysis (reference value: 11.4 +/- 1.4%); format: functional
Chorioallantoic membrane [5] = experiment: Antiangiogenic activity in Leghorn chicken embryo chorioallantoic membrane assessed as disruption of smaller blood vessels at 5 nmol after 24 hrs by light microscopic analysis; format: functional, tissue-based; settings: Gallus gallus; summary of the method: as §1
A2780 = experiment: Antiproliferative activity against human A2780 cells after 72 hrs by SRB assay; format: functional, cell-based; settings: A2780, 72 h
Summary of the method: (§3)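 Ovarian A2780 and cisplatin-resistant A2780cis cells were exposed for 72 h and stained with SRB. IC50 comes from dose-response curves, as means±SD of three independent experiments. Final DMSO was below 1%, with matched vehicle controls.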

HT-29 [6] = experiment: Cell cycle arrest in human HT-29 cells assessed as accumulation of cells at G2/M phase after 24 hrs by propidium iodide staining-based flow cytometric analysis; format: functional
HT-29 [7] = experiment: Cell cycle arrest in human HT-29 cells assessed as accumulation of cells at S phase at 100 nM after 24 hrs by propidium iodide staining-based flow cytometric analysis (reference value: 12.3 +/- 0.4%); format: functional
Chorioallantoic membrane [8] = experiment: Antiangiogenic activity in Leghorn chicken embryo chorioallantoic membrane assessed as induction of hemorrhages at 5 nmol after 24 hrs by light microscopic analysis; format: functional, tissue-based; settings: Gallus gallus; summary of the method: as §1
HT-29 [9] = experiment: Cell cycle arrest in human HT-29 cells assessed as accumulation of cells at S phase at 250 nM after 24 hrs by propidium iodide staining-based flow cytometric analysis (reference value: 12.3 +/- 0.4%); format: functional
DLD-1 = experiment: Antiproliferative activity against human DLD1 cells after 72 hrs by MTT assay; format: functional, cell-based; settings: DLD-1, 72 h; summary of the method: as §2
[10] = Antiproliferative activity against human KB-V1/Vbl cells after 72 hrs by MTT assay; format: functional, cell-based; summary of the method: as §2
Chorioallantoic membrane [11] = experiment: Antiangiogenic activity in Leghorn chicken embryo chorioallantoic membrane assessed as reduction in blood vessel area at 5 nmol after 6 hrs by light microscopic analysis relative to control; format: functional, tissue-based; design: scale not given: the % may be the effect or the level left; settings: Gallus gallus
Summary of the method: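 The CAM assay was run with topical application into a silicon foil ring atop the CAM of fertilized chicken eggs. Area covered by blood vessels was quantified by fractal analysis relative to control.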

HCT-116 = experiment: Antiproliferative activity against human HCT116 cells after 72 hrs by MTT assay; format: functional, cell-based; settings: HCT-116, 72 h; summary of the method: as §2
518A2 [12] = experiment: Induction of apoptosis in human 518A2 cells assessed as accumulation at subG1 phase; format: functional, cell-based
HT-29 [13] = experiment: Cell cycle arrest in human HT-29 cells assessed as accumulation of cells at sub G1 phase at 100 nM after 24 hrs by propidium iodide staining-based flow cytometric analysis (reference value: 1.2 +/- 0.3%); format: functional
Chorioallantoic membrane [14] = experiment: Antiangiogenic activity in Leghorn chicken embryo chorioallantoic membrane assessed as induction of hemorrhages at 5 nmol after 6 hrs by light microscopic analysis; format: functional, tissue-based; settings: Gallus gallus; summary of the method: as §1
HT-29 [15] = experiment: Cell cycle arrest in human HT-29 cells assessed as accumulation of cells at S phase at 350 nM after 24 hrs by propidium iodide staining-based flow cytometric analysis (reference value: 12.3 +/- 0.4%); format: functional
518A2 [16] = experiment: Induction of cell cycle arrest in human 518A2 cells; format: functional, cell-based
Chorioallantoic membrane [17] = experiment: Antiangiogenic activity in Leghorn chicken embryo chorioallantoic membrane assessed as effect on blood vessel length at 5 nmol after 6 hrs by light microscopic analysis; format: functional, tissue-based; settings: Gallus gallus; summary of the method: as §1
Chorioallantoic membrane [18] = experiment: Antiangiogenic activity in Leghorn chicken embryo chorioallantoic membrane assessed as disruption of smaller blood vessels at 5 nmol after 6 hrs by light microscopic analysis; format: functional, tissue-based; settings: Gallus gallus; summary of the method: as §1
HT-29 [19] = experiment: Cell cycle arrest in human HT-29 cells assessed as accumulation of cells at G1 phase at 350 nM after 24 hrs by propidium iodide staining-based flow cytometric analysis (reference value: 75.1 +/- 1.1%); format: functional
HT-29 [20] = experiment: Cell cycle arrest in human HT-29 cells assessed as accumulation of cells at G1 phase at 100 nM after 24 hrs by propidium iodide staining-based flow cytometric analysis (reference value: 75.1 +/- 1.1%); format: functional
PANC-1 = experiment: Antiproliferative activity against human PANC1 cells after 72 hrs by MTT assay; format: functional, cell-based; settings: PANC-1, 72 h; summary of the method: as §2
HT-29 [21] = experiment: Cell cycle arrest in human HT-29 cells assessed as accumulation of cells at G2/M phase at 350 nM after 24 hrs by propidium iodide staining-based flow cytometric analysis (reference value: 11.4 +/- 1.4%); format: functional
HT-29 [22] = experiment: Cell cycle arrest in human HT-29 cells assessed as accumulation of cells at sub G1 phase at 250 nM after 24 hrs by propidium iodide staining-based flow cytometric analysis (reference value: 1.2 +/- 0.3%); format: functional
HT-29 [23] = experiment: Antiproliferative activity against human HT-29 cells after 72 hrs by MTT assay; format: functional, cell-based; settings: HT-29, 72 h; summary of the method: as §2
HT-29 [24] = experiment: Cell cycle arrest in human HT-29 cells assessed as accumulation of cells at G2/M phase at 100 nM after 24 hrs by propidium iodide staining-based flow cytometric analysis (reference value: 11.4 +/- 1.4%); format: functional
HT-29 [25] = experiment: Cell cycle arrest in human HT-29 cells assessed as accumulation of cells at G1 phase at 250 nM after 24 hrs by propidium iodide staining-based flow cytometric analysis (reference value: 75.1 +/- 1.1%); format: functional
EA.hy 926 = experiment: Antiproliferative activity against human EAhy926 cells after 72 hrs by MTT assay; format: functional, cell-based; settings: EA.hy 926, 72 h; summary of the method: as §2
518A2 [26] = experiment: Antiproliferative activity against human 518A2 cells after 72 hrs by MTT assay; format: functional, cell-based; settings: for IC50: 518A2, 72 h; summary of the method: as §2
[27] = Antiproliferative activity against human A2780cis cells after 72 hrs by SRB assay; format: functional, cell-based; summary of the method: as §3

N#CC1=C(N)Oc2c(cc(Cl)c3ccccc23)C1c1cccc(C#N)c1 (stereo unspecified)
Activity (Chorioallantoic membrane [1]): Active
IC50 [2]: 58.1 nM
Activity (HT-29 [3]): 27%
Activity (HT-29 [4]): 40.9%
Activity (Chorioallantoic membrane [5]): inactive
IC50 (A2780): 49.9 nM
Activity (HT-29 [6]): Dose-dependent effect
Activity (HT-29 [7]): 16.1%
Activity (Chorioallantoic membrane [8]): inactive
Activity (HT-29 [9]): 9.1%
IC50 (DLD-1): 69.4 nM
IC50 [10]: 55.9 nM
Activity (Chorioallantoic membrane [11]): inactive
IC50 (HCT-116): 73.5 nM
Activity (518A2 [12]): Active
Activity (HT-29 [13]): 19.8%
Activity (Chorioallantoic membrane [14]): Active
Activity (HT-29 [15]): 8.5%
Activity (518A2 [16]): inactive
Activity (Chorioallantoic membrane [17]): inactive
Activity (Chorioallantoic membrane [18]): Active
Activity (HT-29 [19]): 13%
Activity (HT-29 [20]): 51.7%
IC50 (PANC-1): 54.9 nM
Activity (HT-29 [21]): 51.6%
Activity (HT-29 [22]): 27.8%
IC50 (HT-29 [23]): 67.3 nM
Activity (HT-29 [24]): 12.3%
Activity (HT-29 [25]): 22.2%
IC50 (EA.hy 926): 78.6 nM
Activity (518A2 [26]): Dose-dependent effect
IC50 (518A2 [26]): 60.5 nM
IC50 [27]: 56.7 nM

N#CC1=C(N)Oc2c(cc(Cl)c3ccccc23)C1c1cccc([N+](=O)[O-])c1 (stereo unspecified)
Activity (Chorioallantoic membrane [1]): Active
IC50 [2]: 88.5 nM
Activity (HT-29 [3]): 6.6%
Activity (HT-29 [4]): 17.7%
Activity (Chorioallantoic membrane [5]): inactive
IC50 (A2780): 61.1 nM
Activity (HT-29 [6]): Dose-dependent effect
Activity (HT-29 [7]): 23.6%
Activity (Chorioallantoic membrane [8]): inactive
Activity (HT-29 [9]): 11.3%
IC50 (DLD-1): 22.3 nM
IC50 [10]: 73.3 nM
Activity (Chorioallantoic membrane [11]): 74%
IC50 (HCT-116): 112 nM
Activity (518A2 [12]): Active
Activity (HT-29 [13]): 2%
Activity (Chorioallantoic membrane [14]): Active
Activity (HT-29 [15]): 5.2%
Activity (518A2 [16]): inactive
Activity (Chorioallantoic membrane [17]): inactive
Activity (Chorioallantoic membrane [18]): Active
Activity (HT-29 [19]): 14.8%
Activity (HT-29 [20]): 55.8%
IC50 (PANC-1): 65.9 nM
Activity (HT-29 [21]): 73.5%
Activity (HT-29 [22]): 17.6%
IC50 (HT-29 [23]): 209 nM
Activity (HT-29 [24]): 18.6%
Activity (HT-29 [25]): 53.5%
IC50 (EA.hy 926): 90.8 nM
Activity (518A2 [26]): Dose-dependent effect
IC50 (518A2 [26]): 225 nM
IC50 [27]: 46 nM

COc1cc(C2C(C#N)=C(N)Oc3c2ccc2ccccc32)ccc1OCc1ccccc1 (stereo unspecified)
IC50 (A2780): 2150 nM
IC50 (HT-29 [23]): 5820 nM
Activity (518A2 [26]): Dose-dependent effect
IC50 (518A2 [26]): 1660 nM
IC50 [27]: 2340 nM

CSc1ccc(C2C(C#N)=C(N)Oc3c2cc(Cl)c2ccccc32)cc1 (stereo unspecified)
IC50 (A2780): 1070 nM
IC50 (HT-29 [23]): 1540 nM
Activity (518A2 [26]): Dose-dependent effect
IC50 (518A2 [26]): 1350 nM
IC50 [27]: 1290 nM

N#CC1=C(N)Oc2c(cc(Cl)c3ccccc23)C1c1cccc(Br)c1 (stereo unspecified)
IC50 (A2780): 155 nM
IC50 (HT-29 [23]): 245 nM
Activity (518A2 [26]): Dose-dependent effect
IC50 (518A2 [26]): 229 nM
IC50 [27]: 166 nM

N#CC1=C(N)Oc2c(cc(Cl)c3ccccc23)C1c1ccc(C#N)cc1 (stereo unspecified)
IC50 (A2780): 1440 nM
IC50 (HT-29 [23]): 1590 nM
Activity (518A2 [26]): Dose-dependent effect
IC50 (518A2 [26]): 753 nM
IC50 [27]: 1410 nM

N#CC1=C(N)Oc2c(ccc3ccccc23)C1c1ccc(C#N)cc1 (stereo unspecified)
IC50 (A2780): 759 nM
IC50 (HT-29 [23]): 1230 nM
Activity (518A2 [26]): Dose-dependent effect
IC50 (518A2 [26]): 939 nM
IC50 [27]: 774 nM

N#CC1=C(N)Oc2c(cc(Cl)c3ccccc23)C1c1ccccc1Cl (stereo unspecified)
IC50 (A2780): 912 nM
IC50 (HT-29 [23]): 2030 nM
Activity (518A2 [26]): Dose-dependent effect
IC50 (518A2 [26]): 9910 nM
IC50 [27]: 973 nM

N#CC1=C(N)Oc2c(ccc3ccccc23)C1c1cccc(S(F)(F)(F)(F)F)c1 (stereo unspecified)
IC50 (A2780): 188 nM
IC50 (HT-29 [23]): 570 nM
Activity (518A2 [26]): Dose-dependent effect
IC50 (518A2 [26]): 505 nM
IC50 [27]: 265 nM

COc1c(Br)cc(C2C(C#N)=C(N)Oc3c2cc(Cl)c2ccccc32)cc1Br (stereo unspecified)
IC50 (A2780): 160 nM
IC50 (HT-29 [23]): 188 nM
Activity (518A2 [26]): Dose-dependent effect
IC50 (518A2 [26]): 144 nM
IC50 [27]: 168 nM

N#CC1=C(N)Oc2c(ccc3ccccc23)C1c1ccc(S(F)(F)(F)(F)F)cc1 (stereo unspecified)
IC50 (A2780): 5160 nM
IC50 (HT-29 [23]): 9970 nM
Activity (518A2 [26]): Dose-dependent effect
IC50 (518A2 [26]): 7130 nM
IC50 [27]: 5580 nM

CSc1ccc(C2C(C#N)=C(N)Oc3c2ccc2ccccc32)cc1 (stereo unspecified)
IC50 (A2780): 363 nM
IC50 (HT-29 [23]): 1100 nM
Activity (518A2 [26]): Dose-dependent effect
IC50 (518A2 [26]): 1980 nM
IC50 [27]: 430 nM
